Laboratory results reported in ChEMBL document CHEMBL2434961, “Development of 3-phenyl-4,5,6,7-tetrahydro-1H-pyrazolo[4,3-c]pyridine derivatives as novel Mycobacterium tuberculosis pantothenate synthetase inhibitors” (Eur J Med Chem, 2013).
Converted amounts (≈) assume the structure as drawn.

Assays:
[1] = biological target: T1, Pantothenate synthetase (Mycobacterium tuberculosis) (UniProt P9WIL5); experiment: Inhibition of Mycobacterium tuberculosis pantothenate synthetase cloned in Escherichia coli BL21 (DE3) using ATP, beta-alanine, pantoic acid as substrate assessed as NAD+ production at 100 uM measured every 12 secs for 120 secs by spectrophotometric analysis relative to control
T1 sequence (whole entry): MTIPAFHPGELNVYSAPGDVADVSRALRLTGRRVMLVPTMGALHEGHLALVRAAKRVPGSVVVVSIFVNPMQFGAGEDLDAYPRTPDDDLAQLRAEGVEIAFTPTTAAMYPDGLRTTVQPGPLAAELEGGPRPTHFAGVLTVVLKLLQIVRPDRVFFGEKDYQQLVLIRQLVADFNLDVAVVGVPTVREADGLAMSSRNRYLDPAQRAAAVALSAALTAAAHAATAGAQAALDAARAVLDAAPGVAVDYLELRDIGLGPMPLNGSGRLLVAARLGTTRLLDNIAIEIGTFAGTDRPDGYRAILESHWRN
Procedure, shortened: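 Coupled assay linking AMP from β-alanine plus pantoate condensation to NADH oxidation via myokinase, pyruvate kinase and lactate dehydrogenase. Mix held NADH, pantoic acid, β-alanine, ATP, phosphoenolpyruvate and MgCl₂ in buffer; compound (100 µM) added; reaction started with PS. A340 read every 12 s for 120 s. % inhibition = 100 × (1 − (compound rate − background)/(full rate − background)).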

[2] = Cytotoxicity against mouse RAW264.7 cells assessed as inhibition of cell viability at 50 uM after 72 hrs by MTT assay relative to control; format: cell-based; conditions: read-out: INH
Procedure, shortened: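 RAW 264.7 mouse macrophage cells exposed to compound at 50 µM for 72 h. Viability assessed by cellular conversion of MTT to formazan.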

[3] = tested on: Mycobacterium tuberculosis; experiment: Antibacterial activity against Mycobacterium tuberculosis H37Rv ATCC 27294 assessed as growth inhibition after 28 days by agar dilution method; format: functional; conditions: H37Rv ATCC 27294, 672 h
Procedure, shortened: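 Two-fold serial dilutions incorporated into Middlebrook 7H11 agar with OADC, final 50 to 0.78 µg/mL. Inoculum of 1 mg/mL (wet weight) in 0.05% Tween 80 saline, diluted 10⁻² to ~10⁷ cfu/mL. 5 µL spotted per tube, incubated at 37 °C for 28 days. MIC is the lowest concentration giving complete growth inhibition.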

Pantothenate synthetase = biological target: T2, Pantothenate synthetase (Mycobacterium tuberculosis, UniProt P9WIL5); experiment: Inhibition of Mycobacterium tuberculosis pantothenate synthetase cloned in Escherichia coli BL21 (DE3) using ATP, beta-alanine, pantoic acid as substrate assessed as NAD+ production measured every 12 secs for 120 secs by spectrophotometric analysis
T2 sequence (P9WIL5 whole entry): T1 sequence (whole entry)
Procedure, shortened: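 Same AMP-coupled NADH/A340 PS assay (NADH, pantoic acid, β-alanine, ATP, PEP, MgCl₂, myokinase, pyruvate kinase, LDH; reaction started with enzyme; read every 12 s for 120 s). IC₅₀ determined for compounds exceeding 60% inhibition at 100 µM, using rate-based % inhibition corrected for background.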

| Compound | inhibition [1] [%] | cytotoxicity at 72 h, 50 µM [2] [%] | MIC [3] [µM] | IC50 (Pantothenate synthetase) [µM] |
| --- | --- | --- | --- | --- |
| O=C(C1CCCCC1)n1nc(-c2ccccc2)c2c1CCN(C(=S)Nc1ccc([N+](=O)[O-])cc1)C2 | 47.3 | 0 | 53.5 (≈ 26.2 µg/mL) |  |
| O=C(Nc1cccc2ccccc12)N1CCc2c(c(-c3ccccc3)nn2C(=O)c2ccccc2)C1 | 89.8 | 4.7 | 48.8 (≈ 23.1 µg/mL) | 38.2 |
| O=C(Nc1cccc2ccccc12)N1CCc2c(c(-c3ccccc3)nn2C(=O)C2CCCCC2)C1 | 50.9 | 4.1 | 52.2 (≈ 25 µg/mL) |  |
| O=C(Nc1ccc(Br)cc1)N1CCc2c(c(-c3ccccc3)nn2C(=O)c2ccccc2)C1 | 60.6 | 42 | 99.7 (≈ 50 µg/mL) | 82.1 |
| CC[C@@H](CO)NCCN[C@@H](CC)CO [ETHAMBUTOL] | 0 |  | 15.3 (≈ 3.12 µg/mL) |  |
| O=C(NCc1ccccc1)N1CCc2c(c(-c3ccccc3)nn2C(=O)c2ccccc2)C1 | 46.2 | 0.7 | 114 (≈ 49.8 µg/mL) |  |
| O=C(c1ccccc1)n1nc(-c2ccccc2)c2c1CCN(C(=S)Nc1ccc(F)cc1)C2 | 43.5 | 0.5 | 110 (≈ 50 µg/mL) |  |
| Cc1ccc(NC(=S)N2CCc3c(c(-c4ccccc4)nn3C(=O)c3ccccc3)C2)cc1 | 23.9 | 0 | > 110 |  |
| O=C(C1CCCCC1)n1nc(-c2ccccc2)c2c1CCN(C(=S)NCc1ccccc1)C2 | 51.4 | 20.6 | 108 (≈ 49.5 µg/mL) |  |
| COc1ccc(NC(=S)N2CCc3c(c(-c4ccccc4)nn3C(=O)C3CCCCC3)C2)cc1 | 50.6 | 9.5 | 102 (≈ 48.3 µg/mL) |  |
| O=C(C1CCCCC1)n1nc(-c2ccccc2)c2c1CCN(S(=O)(=O)c1cccs1)C2 | 52 | 8.1 | 54.9 (≈ 25 µg/mL) |  |
| COc1ccc(NC(=O)N2CCc3c(c(-c4ccccc4)nn3C(=O)C3CCCCC3)C2)cc1 | 38.7 | 52.5 | 109 (≈ 50 µg/mL) |  |
| COc1ccc(NC(=S)N2CCc3c(c(-c4ccccc4)nn3C(=O)c3ccccc3)C2)cc1 | 10.2 | 0 | 107 (≈ 50 µg/mL) |  |
| O=C(Nc1ccc([N+](=O)[O-])cc1)N1CCc2c(c(-c3ccccc3)nn2C(=O)C2CCCCC2)C1 | 50.8 | 14.9 | 52.8 (≈ 25 µg/mL) |  |
| O=C(C1CCCCC1)n1nc(-c2ccccc2)c2c1CCN(S(=O)(=O)c1ccc(F)cc1)C2 | 46.8 | 1.4 | 53.5 (≈ 25 µg/mL) |  |
| CC(=O)c1ccc(S(=O)(=O)N2CCc3c(c(-c4ccccc4)nn3C(=O)C3CCCCC3)C2)cc1 | 39.2 | 11.5 | 50.8 (≈ 25 µg/mL) |  |
| CC(C)NC(=O)N1CCc2c(c(-c3ccccc3)nn2C(=O)c2ccccc2)C1 | 40.9 | 10.6 | 129 (≈ 50 µg/mL) |  |
| Cc1ccc(S(=O)(=O)N2CCc3c(c(-c4ccccc4)nn3C(=O)c3ccccc3)C2)cc1 | 9 | 0 | 109 (≈ 50 µg/mL) |  |
| O=C(c1ccccc1)n1nc(-c2ccccc2)c2c1CCN(C(=S)Nc1ccc(Cl)cc1)C2 | 37.7 | 0 | 106 (≈ 50 µg/mL) |  |
| CCOc1ccc(NC(=O)N2CCc3c(c(-c4ccccc4)nn3C(=O)c3ccccc3)C2)cc1 | 47.2 | 0 | > 107 |  |

| Compound | inhibition [1] [%] | cytotoxicity at 72 h, 50 µM [2] [%] | MIC [3] [µM] | IC50 (Pantothenate synthetase) [µM] |
| --- | --- | --- | --- | --- |
| Cc1ccc(NC(=O)N2CCc3c(c(-c4ccccc4)nn3C(=O)C3CCCCC3)C2)cc1 | 40.8 | 15.1 | 56.5 (≈ 25 µg/mL) |  |
| CC(=O)c1ccc(NC(=O)N2CCc3c(c(-c4ccccc4)nn3C(=O)c3ccccc3)C2)cc1 | 43.7 | 12.8 | > 108 |  |
| O=C(Nc1ccc(Cl)cc1)N1CCc2c(c(-c3ccccc3)nn2C(=O)C2CCCCC2)C1 | 54.7 | 4 | 108 (≈ 50 µg/mL) |  |
| O=C(NCc1ccccc1)N1CCc2c(c(-c3ccccc3)nn2C(=O)C2CCCCC2)C1 | 49.1 | 35.7 | 54.5 (≈ 24.1 µg/mL) |  |
| O=C(Nc1ccc(Br)cc1)N1CCc2c(c(-c3ccccc3)nn2C(=O)C2CCCCC2)C1 | 50.5 | 0 | 98.5 (≈ 50 µg/mL) |  |
| Cc1ccc(NC(=O)N2CCc3c(c(-c4ccccc4)nn3C(=O)c3ccccc3)C2)cc1 | 49.4 | 57.1 | 114 (≈ 49.8 µg/mL) |  |
| CCOc1ccc(NC(=O)N2CCc3c(c(-c4ccccc4)nn3C(=O)C3CCCCC3)C2)cc1 | 48.5 | 4.9 | 106 (≈ 50 µg/mL) |  |
| O=C(c1ccccc1)n1nc(-c2ccccc2)c2c1CCN(S(=O)(=O)c1ccc([N+](=O)[O-])cc1)C2 | 39.7 | 18.6 | 25.6 (≈ 12.5 µg/mL) |  |
| CC(C)(C)OC(=O)N1CCc2[nH]nc(-c3ccccc3)c2C1 |  |  | 26.7 (≈ 7.99 µg/mL) | 21.8 |
| O=C(C1CCCCC1)n1nc(-c2ccccc2)c2c1CCN(C(=S)Nc1ccc(Cl)cc1)C2 | 56.3 | 51.1 | 109 (≈ 52.2 µg/mL) |  |
| O=C(C1CCCCC1)n1nc(-c2ccccc2)c2c1CCN(C(=S)Nc1ccc(F)cc1)C2 | 49.2 | 58.4 | 105 (≈ 48.7 µg/mL) |  |
| O=C(c1ccccc1)n1nc(-c2ccccc2)c2c1CCN(C(=S)NCc1ccccc1)C2 | 52.1 | 0 | 110 (≈ 50 µg/mL) |  |
| Cc1ccc(S(=O)(=O)N2CCc3c(c(-c4ccccc4)nn3C(=O)C3CCCCC3)C2)cc1 | 41.6 | 0 | 53.9 (≈ 25 µg/mL) |  |
| O=C(Nc1ccc(Cl)cc1)N1CCc2c(c(-c3ccccc3)nn2C(=O)c2ccccc2)C1 | 40.2 | 4.9 | 109 (≈ 50 µg/mL) |  |
| NNC(=O)c1ccncc1 [ISONIAZID] | 0 |  | 0.72 (≈ 0.0987 µg/mL) |  |
| O=C(c1ccccc1)n1nc(-c2ccccc2)c2c1CCN(S(=O)(=O)c1cccs1)C2 | 48.7 | 6.8 | 55.6 (≈ 25 µg/mL) |  |
| O=C(C1CCCCC1)n1nc(-c2ccccc2)c2c1CCN(S(=O)(=O)c1ccc([N+](=O)[O-])cc1)C2 | 50.2 | 8.3 | 50.5 (≈ 25 µg/mL) |  |
| Cc1ccc(NC(=S)N2CCc3c(c(-c4ccccc4)nn3C(=O)C3CCCCC3)C2)cc1 | 50.5 | 27.8 | 51.1 (≈ 23.4 µg/mL) |  |
| C=CCNC(=S)N1CCc2c(c(-c3ccccc3)nn2C(=O)c2ccccc2)C1 | 41.7 | 6 | > 124 |  |
| CC(=O)c1ccc(NC(=O)N2CCc3c(c(-c4ccccc4)nn3C(=O)C3CCCCC3)C2)cc1 | 51.4 | 22.5 | 108 (≈ 50.9 µg/mL) |  |
